Compound activity deposited in PubChem by several laboratories.
Calpain2 inh: inhibitors of pig calpain II, primary screen, biochemical, fluorogenic peptide substrate, 1536-well. hit rate 0.37% among 220,000. inhibition, % at 16 µM. purified calpain II, 30 min;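 active means inhibition above about 50%, limit read from the data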
thrombin 1536: human alpha-thrombin inhibitors, primary screen, counter-screen for coagulation protease inhibitor project, biochemical, 1536-well, fluorogenic AMC substrate; Prothrombin (Homo sapiens), P00734; hit rate 0.26% among 220,000; Boc-VPR-AMC fluorogenic substrate cleavage; AID 1046, 2008; inhibition, % at 5 µM;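 active means inhibition at or above 40%; inactive means inhibition below 40%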
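System: human alpha-thrombin protein; Compound dosing: one concentration per compound, 5 µM, with 0.2% DMSO; Timing: reaction at room temperature; Technique: AMC fluorescence, 355/460 nm; Controls: enzyme without compound as high, wells lacking enzyme as low.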
KLK5 inh: human KLK5 protease inhibitors, primary screen, biochemical, 1536-well; Kallikrein-5 (Homo sapiens), Q9Y337; recombinant hK5, fluorogenic AMC substrate cleavage; inhibition, % at 5 µM; hit rate 0.59% among 210,000; AID 873, 2007;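 active means inhibition of 40% or more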
FXIIa inh 1536: human FXIIa protease inhibitors, primary screen, biochemical, 1536-well; hit rate 0.3% among 220,000; AID 800, 2007; inhibition, % at 5 µM; purified FXIIa, Boc-QGR-AMC fluorogenic substrate, 2 h; Coagulation factor XII (Homo sapiens), P00748; in the data active means inhibition above about 40%
Target sequence (P00748 20-372 limits assumed): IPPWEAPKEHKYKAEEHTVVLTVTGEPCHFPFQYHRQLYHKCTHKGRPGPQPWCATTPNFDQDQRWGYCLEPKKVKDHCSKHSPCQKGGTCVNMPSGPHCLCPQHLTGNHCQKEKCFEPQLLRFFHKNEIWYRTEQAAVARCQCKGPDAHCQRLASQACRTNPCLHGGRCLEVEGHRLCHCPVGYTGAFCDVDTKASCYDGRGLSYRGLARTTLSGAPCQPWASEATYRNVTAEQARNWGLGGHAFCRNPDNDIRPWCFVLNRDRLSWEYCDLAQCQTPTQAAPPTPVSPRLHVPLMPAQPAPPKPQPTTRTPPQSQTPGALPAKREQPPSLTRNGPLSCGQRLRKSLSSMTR
Target sequence (P00748 373-615 limits assumed): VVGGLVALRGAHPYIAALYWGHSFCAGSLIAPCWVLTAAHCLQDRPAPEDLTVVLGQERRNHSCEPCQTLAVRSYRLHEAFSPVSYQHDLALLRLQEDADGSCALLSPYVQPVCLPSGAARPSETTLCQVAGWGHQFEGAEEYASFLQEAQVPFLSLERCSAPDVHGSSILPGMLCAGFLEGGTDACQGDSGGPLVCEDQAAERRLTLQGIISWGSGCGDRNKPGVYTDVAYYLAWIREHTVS
FXIa inh: human FXIa protease inhibitors, primary screen, biochemical, 1536-well; Coagulation factor XI (Homo sapiens), P03951; purified FXIa, Boc-Glu-Ala-Arg-AMC fluorogenic substrate; inhibition, % at 5 µM; hit rate 0.14% among 220,000;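 active means inhibition of at least 40%; inactive means inhibition below 40%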;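 further: fluorescence of freed AMC excited at 355 nm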
Each line names hits and unclear results; the compound was inactive in the other large screens; ! = not confirmed by another sample. In the library only some 1.4% were active in any assay of this set; here they are far more common.

CCn1cc(C(=O)NCc2ccc(Cl)cc2)c(=O)c2cc(S(=O)(=O)N3CCOCC3)ccc21	thrombin 1536 56
CC(C)(CO)N=Cc1c(O)[nH]c2ccccc12	KLK5 inh 47.5
COCC(=O)n1nc(-c2ccccc2)nc1NCc1ccccc1	thrombin 1536 91
COc1oc(-c2ccc(Cl)cc2)nc1C(F)(F)F	none
CCOc1cc2c3c(c1)C1(C(=O)N3C(C)(C)C=C2C)C(C#N)=C(N)Oc2cc(O)ccc21 (configuration not stated)	none
CCOc1cc(-c2nn3cnnc3s2)cc(OCC)c1OCC	none
O=C(NCc1ccccc1)N1CCOCC1	none
CCOc1cc(C=O)cc(Cl)c1OCC(N)=O	none
CCc1nnc(NC(=O)CSc2nc3c(cc2C#N)CCCC3)s1	KLK5 inh 48.8
CCOC(=O)CSC1=NC(=O)/C(=C\c2ccc(OC(C)=O)cc2)S1	KLK5 inh 52.6
C=CCc1c(C)[nH]c2c(OC)cccc2c1=S	KLK5 inh 46
CCN(CC)C(=O)c1ccc(NS(=O)(=O)c2ccc(/C=C/C(=O)O)cc2)cc1	KLK5 inh 44 (no result: thrombin 1536)
COc1ccc(NC(=O)C2CCC(=O)N2)cc1 (configuration not stated)	none
C=CCN(CC=C)C(=O)c1c(OC)cccc1OC	none
N#Cc1ccc(C(=O)N/N=C/c2cn(CC(=O)O)c3ccccc23)c(F)c1	none
O=S(=O)(Nc1ccc(-n2cccc2)cc1)c1ccc(Cl)cc1Cl	Calpain2 inh 65
CCC(Oc1ccccc1)C(=O)N1CCC(C(N)=O)CC1 (configuration not stated)	none
Cc1nc(COC(=O)c2cc(O)c3ccccc3c2O)cs1	none
O=C(NCc1ccccc1)c1nc(-c2cccs2)no1	thrombin 1536 44
Cc1ccc(NC(=O)CNc2ccc(OC(C)C)cc2)cc1	none
Fc1ccccc1N1CCN(Cc2nc(-c3ccc(Cl)cc3Cl)no2)CC1	KLK5 inh 56
Cn1cc(S(=O)(=O)Nc2ccc(F)cc2F)c(=O)n(C)c1=O	none
N#Cc1c(-c2cccs2)nc(SCC(=O)c2cccs2)[nH]c1=O	KLK5 inh 71
Cn1c(N)c(C(=O)COC(=O)C2(c3ccc(F)cc3)CCCC2)c(=O)n(C)c1=O	Calpain2 inh 76
NC(=O)C1CCN(C(=O)/C=C/c2cc(Br)ccc2F)CC1	none
C=CCSc1nc2c(c(=O)[nH]c(=O)n2C)n1C(C)C	none
COc1cccc(-c2nnc(SCC(=O)NCc3ccc4c(c3)OCO4)n2Cc2ccco2)c1	none
Cc1ccnc(NC(=O)c2ccc([N+](=O)[O-])o2)c1	thrombin 1536 101
Cc1cc(C)cc(N=c2c([N+](=O)[O-])nn(-c3ccc4c(c3)OCCO4)n2O)c1	none
Cc1ccc2oc(NC(=O)N3CCOCC3)cc(=O)c2c1	FXIIa inh 1536 80
c1ccc(N2CCN(c3ncnc4scc(-c5cccs5)c34)CC2)cc1	Calpain2 inh 54
CCn1c(=S)[nH]c2nc3c(cc2c1=O)CCCC3	KLK5 inh 88
O=C(CCNS(=O)(=O)c1cccc2nonc12)NC1CCCCCC1	none
CC(=O)c1c(C)nn(C(=O)c2cccs2)c1C	KLK5 inh 56
CCCCCCCCCCCC(=O)N1CC(=O)NC(=O)C1	KLK5 inh 54, FXIIa inh 1536 46
O=C(NC(=S)Nc1ccc(S(=O)(=O)Nc2nccs2)cc1)c1ccccc1F	FXIIa inh 1536 77.0
COc1ccc(OCCCc2c(C)n[nH]c2C)cc1	KLK5 inh 55
Cc1ccc2c(c1)NC(=O)C(CC(=O)NCCCN1CCCCC1C)O2 (configuration not stated)	KLK5 inh 47
CCOC(=O)CNC(=O)CSc1nc(NCc2ccccc2)nc(N(C)C)n1	none
NC(=S)N/N=C/c1coc2cc(Br)ccc2c1=O	none
C1=C(c2ccccc2)CCN(c2nc3ccccc3n3cnnc23)C1	KLK5 inh 40.6
O=C(Nc1ccc(N2CCOCC2)cc1)c1ccncc1	none
NC(=S)N/N=C/c1coc2c(ccc3ccccc32)c1=O	Calpain2 inh 73.0
O=C1CN(C(=O)COC(=O)c2oc3ccccc3c2COc2ccccc2)c2ccccc2N1	FXIIa inh 1536 47.0
CCN(CC)CC#CCC(O)(c1ccccc1)C1CCCC1 (configuration not stated)	none
S=c1[nH]nc(-c2ccccc2)n1CC1CCCO1 (configuration not stated)	none
CC1=C(C(=O)NCc2ccc(Cl)cc2)C2(CCC(C)CC2)OC1=O (configuration not stated)	none
CCCC(O)(c1ccc(Cl)cc1)C(CN1CCOCC1)c1ccccc1 (configuration not stated)	none
Clc1ccccc1OCc1nc(-c2ccccn2)no1	KLK5 inh 48.2
COc1cccc(NC(=O)CN(c2cccc(F)c2)S(C)(=O)=O)c1	none
Cn1c(SCC(=O)N2CCCc3ccccc32)nc2cccnc21	none
CCCCOC(=O)c1ccc(NC(=O)C(=O)NCc2ccco2)cc1	FXIIa inh 1536 99.5
Cc1ccc(S(=O)(=O)Nn2c(C)nnc2-n2nc(C)cc2C)cc1	none
CCOc1ccc(N(CC(=O)Nc2ccccc2C)S(=O)(=O)c2c(C)[nH]c(=O)[nH]c2=O)cc1	none
COc1cc(NC(=O)c2ccco2)c(OC)cc1NC(=O)Nc1cccc(Cl)c1	KLK5 inh 46
FC(F)(F)c1nnc2ccc(NCn3nnc4ccccc43)nn12	none
COCCNC(=O)CCCCCN1C(=O)CCC1=O	none
COc1ccc(-c2csc3nc(C)nc(N4CCN(c5ccc(C(C)=O)cc5)CC4)c23)cc1OC	none
COC(=O)C(NC(=O)c1ccco1)(Nc1nc(C)cs1)C(F)(F)F (configuration not stated)	FXIIa inh 1536 54.4
Cc1cc(C)c(NC(=S)NCCCSC2CCCCC2)c(C)c1	none
Cc1ccc(S(=O)(=O)NCC(=O)N(CCc2ccccc2)CC(=O)NCc2ccco2)cc1	none
CCCn1c(NCc2cccs2)nc2ccccc21	KLK5 inh 56.1
COc1cccc(NC(=O)COc2ccc(S(=O)(=O)NC(C)C)cc2)c1	KLK5 inh 50.5
CS(=O)(=O)c1nc(-c2ccc(Br)cc2)n[nH]1	FXIIa inh 1536 98
